Fewer inactive variants are shown than the library holds.
B1: tRNA (parent)
chain: GUUCCGUUGGCGUAAUGGUAACGCGUCUCCCUCCUAAGGAGAAGACUGCGGGUUCGAGUCCCGUACGGAACG

Variants of: B1
Test: yeast fitness relative to wild type (ratio to wild type); higher = fitter; tRNA-Arg(CCU), competitive growth, 37 C, YPD
Outline: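 Variants of the tRNA-Arg(CCU) gene, chemically synthesised with a 3% per-site mutation rate at 69 sites, were placed at the native genomic locus in Saccharomyces cerevisiae. The pooled strains were competed in YPD at 37°C for 24 hours in six parallel replicates. Gene amplicons from the start population and from each end population were read by 100-nucleotide paired-end sequencing. Darwinian fitness relative to wild type came from changes in genotype frequencies; genotypes needed ≥ 100 starting reads, and estimates < 0.5 were set to 0.5.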

Variant | yeast fitness
GUUCCGUUGGGGUAAUGGUAGCGCGUCUCCCUCCUAAGGAGAACACUGCGGGUUCGAGUCAUGUAUGGAACG | ≤ 0.5
GUUCCGUUGGGGUAAUGGUAACGCGUCUCCCUCCUAAGGAGAAGUCUGCGGGUUCGAGUCGCGUACGGAACG | ≤ 0.5
GUUCCGUUGGGGUAAUGGUAUCGCGUCUCCCUCCAAAGGAGAAGACUGCGGGUUCGAGUCCCGUACGGAACG | ≤ 0.5
GUUCCGUUGGGGUAAUGGUAACGCGUCUCCCUCCUAAGGAGCAGACUGCGGGUUCGAGUCCCGUACGCAACG | ≤ 0.5
GUUCCGUUGGGGUAAUGGUAACGCGUCUCCCUCCUACGGAGAAGACUGCGGGUUCGAGUCCCGUAGGUAACG | ≤ 0.5
GUUCCGUUGGGGUAAUGGUAACGCGUCUCCCUCCUACGGAGAAGAGUACGGGUUCGAGUCCCGUACGGAACG | ≤ 0.5
GUUCCGUUGGGGUAAUGGUAGCGCGUCUCCGUCCUAAGGAGGAGACUGCGGGUUCGAGUCCCGUACGGAACG | ≤ 0.5
GUUCCGUUGGGGUAAUGGUAACGCGUCUCCCUCCUACGGAGAAGAGUAUGGGUUCGAGUCCCGUACGGAACG | ≤ 0.5
GUUCCGUUGGGGUAAUGGUUAGGCGUCUCCCUCCUAAGGAGACGACUGCGGGUUCGAGUCCCGUACGGAACG | ≤ 0.5
GUUCCGUUGGGGUAAUGGUAACGCGUCUCCCUCCUGAGGAGAAGACUGCGGGUUCGAGUCCCGUACUGCACG | ≤ 0.5
GUUCCGUUGGGGUAAUGGUGACGUGUCCCCCUCCUAAGGAGAAGACUGCGGGUUCGAGUCCCGUACGGAACG | ≤ 0.5
GUUCCGUUGGGGUAAUGGUAACGCGUCUCCCUCCUAGGGAGAAGACUGCGGCUUCGAGUCCCGUACGGAUCG | 0.57
GUUCCGUUGGGGUAAUGGUAACGCGUCUCCCUCCUAAGGAGCAGACUGCGGGUUCGUGUCCCGUACGGAACG | 0.564
GUUCCGUUGGGGUAAUGGUGACGCGUCUCCCUCCUAAGGAGAAGACUGCGGGUUCGAGUCCAGUACGGAACG | ≤ 0.5
GUUCCGUUGGGGUAAUGGUAACGCGUCUCCCUCCUUAGGAGAAGACUGCGGGUUCGAGUCCCGUAUGGAACG | ≤ 0.5
GUUCCGUUGGGGUAAUGGUAACGCGUCUCCCUCCUAAGGGGAAGACUGCGGGUUCGAGUCACGUACGGAACG | 0.605
GUUCCGUUGGGGUAAUGGUAACGCGUCUCCCUCCUAAGGAGGAGUCUGCGGGUUCGAGUCCCGUACGGAACG | ≤ 0.5
GUUCCGUUGGGGUAAUGGUAGCGCGUCUGCCUCCUAAGGCGAAGACUGCGGGUACGAGUCCCGUACGGAACG | ≤ 0.5
GUUCCGUUGGGGUAAUGGUAACGCGUCUCCCUCCUAAGGAGAAGACUGCGGGUUCGCGUUCCGUACGGAACG | ≤ 0.5

Variant | yeast fitness
GUUCCGUUGGGGUAAUGGUAACGCGUCUCCCUCCUAAGGAGGAGUCCGCGGGUUCGAGUCCCGCACGGACCG | ≤ 0.5
GUUCCGUUGGGGUAAUGGUAACGCGUCUCCCUCCUACGGAGGAGACUGCGGGUUCGAGUCCCGUACGGAACG | ≤ 0.5
GUUCCGUUGGGGUAAUGGUAUCGCGUAUCCCUCCUAAGGAGAAGACUGCGGGUUCGAGUCGCGUACGGAACG | 0.531
GUUCCGUUGGGGUAAUGGUAACGCGUCUCCCUCCUAAGGAGAUGACAGCGGGUUCGAGUCCCGUUCCGAACG | ≤ 0.5
GUUCCGUUGGGGUAAUGGUAUCGCGUCUCCCUCCUAAGGAGAAGACUGCGGGUUUGAGUCCCGUACGGAACG | ≤ 0.5
GUUCCGUUGGGGUAAUGGUAUCGCGUCUCCCUCCUUAGGAGAAGACUGCGGGUUCGAGUCCCGUACGGAACG | ≤ 0.5
GUUCCGUUGGGGUAAUGGUAACGCGUCUCCCUCCUAAGGCGAAGACUGCGGGUUCGAGUCUCGUACGGAACG | ≤ 0.5
GUUCCGUUGGGGUAAUGGUAACGCGUCUCCCUCCUCAGGAGAAGACUGCGGGUUCGAGUCCCGUACGAAACG | 0.506
GUUCCGUUGGGGUAAUGGUAACGCGUCUCCCUCCUAAGGGGAAGACUGCGGGUUCGAGUCCCGUACGGAACG | 0.567
GUUCCGUUGGGGUAAUGGUACGGCGUCUCGCUCCUAAGGAGAAGUCUGCGGGUUCGAGUCCCGUACGGAACG | 0.558
GUUCCGUUGGGGUAAUGGUAACGCGUCUCCCUCCUGAGAAGAAGACUGCGGGUUCAAGUCCCGUACGGAACG | ≤ 0.5
GUUCCGUUGGGGUAAUGGUAACGCGUCUCCCUCCUAAGGAGAAGGCUGCGGGUUCGAGUCCCGUACGGAACG | 0.636
GUUCCGUUGGGGUAAUGGUAACGCGUCUCCCUCCUAAGGAGAAGACUGCGGGUUCGCGUCCCGUACGGAACG | 0.571
GUUCCGUUGGGGUAAUGGUAACGCGUCUCCCUCCUACGGAGAAGACUGCGGGUUCGAGUCCGGUAUGGAACG | ≤ 0.5
GUUCCGUUGGGGUAAUGGUUACGCGUGUUCCUCCUAAGGAGAAGACUGCGGGUUCGAGUCCUGUACGGAACG | ≤ 0.5
GUUCCGUUGGGGUAAUGGUAACGCGUCUCCCUCCUAAGGAGAAGGCUGCGGGUUCGAGUCCCGUACAGAACG | 0.539
GUUCCGUUGGGGUAAUGGUAACGCGUCUCCCUCCUACGGAGAAGACUGCGGGUUCGAGUCCCGUACGGAACG | 0.606
GUUCCGUUGGGGUAAUGGUAACGCGUCUCCCUCCUACGGAGAAGACUGCGAGUUCGAGUCCCGUACAGAACG | ≤ 0.5
GUUCCGUUGGGGUAAUGGUAACGCGUCUCCCUCCUAGGGAGAAGACUGCGCGUUCGGGUCCCGUAUGGAACG | ≤ 0.5

Source: the RNAGym collection of RNA variant scans (doi:10.1126/science.aae0568)
